Experimental data taken from ChEMBL document CHEMBL4477166, “18β-Glycyrrhetinic Acid Derivatives Possessing a Trihydroxylated A Ring Are Potent Gram-Positive Antibacterial Agents” (2016).
Converted amounts (≈) assume the structure as drawn. The source made the active and inactive calls. No cut-off for these calls is given here.

Columns and labels:
Bacillus subtilis = assay: Antibacterial activity against Bacillus subtilis ATCC 6051 by microdilution assay; assay type: functional
Method in brief: (§1)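 Turbidimetric broth microdilution. Log-phase cells were washed and resuspended in broth (LB at 37 °C for B. subtilis and S. aureus; oat bran broth at 28 °C for S. scabies) and seeded at 1 × 10⁵ CFU/mL. Twofold serial dilutions were made with DMSO ≤1% (v/v). A620 was read, then plates were incubated with vigorous shaking. MIC was the lowest concentration with no apparent growth versus vehicle-only medium without cells. Run in triplicate.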

Streptomyces scabiei = assay: Antibacterial activity against Streptomyces scabiei CGMCC4.7610246 by microdilution assay; assay type: functional; method in brief: as §1
Staphylococcus aureus [1] = assay: Antibacterial activity against Staphylococcus aureus ATCC 25923 by microdilution assay; assay type: functional; method in brief: as §1
Staphylococcus aureus [2] = assay: Antibacterial activity against methicillin-resistant Staphylococcus aureus by microdilution assay; assay type: functional
Method in brief: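 Log-phase cells seeded at 1 × 10⁵ CFU/mL. Twofold serial dilutions made in broth with DMSO cosolvent, at most 1% v/v. Turbidity read at 620 nm before and after incubation with vigorous shaking. MIC is the lowest concentration with no apparent growth versus the medium-plus-vehicle control. Run in triplicate.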

Escherichia coli = assay: Antibacterial activity against Escherichia coli at 100 uM measured after 5 to 6 hrs by microdilution assay; assay type: functional, organism-based
Pseudomonas aeruginosa [3] = assay: Antibacterial activity against Pseudomonas aeruginosa at 100 uM measured after 5 to 6 hrs by microdilution assay; assay type: functional, organism-based
Pseudomonas aeruginosa [4] = assay: Antibacterial activity against multi-drug resistant Pseudomonas aeruginosa at 100 uM measured after 5 to 6 hrs by microdilution assay; assay type: functional, organism-based
Method in brief: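 Log-phase cells seeded at 1 × 10⁵ CFU/mL. Single-dose screen at 100 μM, with DMSO cosolvent at most 1% v/v. Growth measured turbidimetrically at 620 nm, before and after incubation with vigorous shaking.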

Row | SMILES | MIC (Bacillus subtilis) | MIC (Streptomyces scabiei) | MIC (Staphylococcus aureus [1]) | MIC (Staphylococcus aureus [2]) | Activity (Escherichia coli) | Activity (Pseudomonas aeruginosa [3]) | Activity (Pseudomonas aeruginosa [4])
1 | CC1(C)[C@@H](O)[C@@H](O)[C@H](O)[C@]2(C)[C@H]3C(=O)C=C4[C@@H]5C[C@@](C)(C(=O)OCc6ccccc6Cl)CC[C@]5(C)CC[C@@]4(C)[C@]3(C)CC[C@@H]12 | > 50 µg/mL | > 50 µg/mL | > 50 µg/mL | > 50 µg/mL | inactive | inactive | inactive
2 | CCCCCCCCCCCCCCCOC(=O)[C@@]1(C)CC[C@]2(C)CC[C@]3(C)C(=CC[C@@H]4[C@@]5(C)[C@@H](O)[C@H](O)[C@H](O)C(C)(C)[C@@H]5CC[C@]43C)[C@@H]2C1 | > 50 µg/mL | > 50 µg/mL | > 50 µg/mL | > 50 µg/mL | inactive | inactive | inactive
3 | CCCCOC(=O)[C@@]1(C)CC[C@]2(C)CC[C@]3(C)C(=CC[C@@H]4[C@@]5(C)[C@@H](O)[C@H](O)[C@H](O)C(C)(C)[C@@H]5CC[C@]43C)[C@@H]2C1 | > 34.8 µg/mL | 4.3 µg/mL (≈ 7.89 µM) | > 34.8 µg/mL | > 32 µg/mL | inactive | inactive | inactive
4 | CC1(C)[C@@H](O)[C@@H](O)[C@H](O)[C@]2(C)[C@H]3C(=O)C=C4[C@@H]5C[C@@](C)(C(=O)OCc6ccccc6[N+](=O)[O-])CC[C@]5(C)CC[C@@]4(C)[C@]3(C)CC[C@@H]12 | > 50 µg/mL | > 50 µg/mL | > 50 µg/mL | > 50 µg/mL | inactive | inactive | inactive
5 | CC1(C)[C@H](O)[C@@H]2O[C@@H]2[C@]2(C)[C@H]3C(=O)C=C4[C@@H]5C[C@@](C)(C(=O)OCc6ccccc6)CC[C@]5(C)CC[C@@]4(C)[C@]3(C)CC[C@@H]12 | > 36.7 µg/mL | 36.7 µg/mL (≈ 63.8 µM) | > 36.7 µg/mL | > 32 µg/mL | inactive | inactive | inactive
6 | CC1(C)[C@@H](O)[C@@H](O)[C@H](O)[C@]2(C)[C@H]3CC=C4[C@@H]5C[C@@](C)(C(=O)OCc6ccccc6[N+](=O)[O-])CC[C@]5(C)CC[C@@]4(C)[C@]3(C)CC[C@@H]12 | > 50 µg/mL | > 50 µg/mL | > 50 µg/mL | > 50 µg/mL | inactive | inactive | inactive
7 | CCCCCCCCCCCCCCCOC(=O)[C@@]1(C)CC[C@]2(C)CC[C@]3(C)C(=CC(=O)[C@@H]4[C@@]5(C)[C@@H](O)[C@H](O)[C@H](O)C(C)(C)[C@@H]5CC[C@]43C)[C@@H]2C1 | > 50 µg/mL | > 50 µg/mL | > 50 µg/mL | > 50 µg/mL | inactive | inactive | inactive
8 | CC1(C)[C@@H](O)CC[C@]2(C)[C@H]3C(=O)C=C4[C@@H]5C[C@@](C)(C(=O)OCc6ccccc6)CC[C@]5(C)CC[C@@]4(C)[C@]3(C)CC[C@@H]12 | > 50 µg/mL | > 50 µg/mL | > 50 µg/mL | > 50 µg/mL | inactive | inactive | inactive
9 | CC1(C)C(=O)C=C[C@]2(C)[C@H]3C(=O)C=C4[C@@H]5C[C@@](C)(C(=O)OCc6ccccc6)CC[C@]5(C)CC[C@@]4(C)[C@]3(C)CC[C@@H]12 | > 50 µg/mL | > 50 µg/mL | > 50 µg/mL | > 50 µg/mL | inactive | inactive | inactive
10 | COC(=O)[C@@]1(C)CC[C@]2(C)CC[C@]3(C)C(=CC(=O)[C@@H]4[C@@]5(C)[C@@H](O)[C@H](O)[C@H](O)C(C)(C)[C@@H]5CC[C@]43C)[C@@H]2C1 | > 50 µg/mL | > 50 µg/mL | > 50 µg/mL | > 50 µg/mL | inactive | inactive | inactive
11 | CC1(C)[C@@H](O)[C@@H](O)[C@H](O)[C@]2(C)[C@H]3CC=C4[C@@H]5C[C@@](C)(C(=O)OCc6ccc([N+](=O)[O-])cc6)CC[C@]5(C)CC[C@@]4(C)[C@]3(C)CC[C@@H]12 | > 50 µg/mL | > 50 µg/mL | > 50 µg/mL | > 50 µg/mL | inactive | inactive | inactive
12 | CC1(C)C(=O)[C@@H]2O[C@@H]2[C@]2(C)[C@H]3CC=C4[C@@H]5C[C@@](C)(C(=O)OCc6ccccc6)CC[C@]5(C)CC[C@@]4(C)[C@]3(C)CC[C@@H]12 | > 50 µg/mL | > 50 µg/mL | > 50 µg/mL | > 50 µg/mL | inactive | inactive | inactive
13 | CCOC(=O)[C@@]1(C)CC[C@]2(C)CC[C@]3(C)C(=CC(=O)[C@@H]4[C@@]5(C)[C@@H](O)[C@H](O)[C@H](O)C(C)(C)[C@@H]5CC[C@]43C)[C@@H]2C1 | 16.9 µg/mL (≈ 31.8 µM) | 2.1 µg/mL (≈ 3.96 µM) | 4.2 µg/mL (≈ 7.91 µM) | 4 µg/mL (≈ 7.54 µM) | inactive | inactive | inactive
14 | CCCOC(=O)[C@@]1(C)CC[C@]2(C)CC[C@]3(C)C(=CC[C@@H]4[C@@]5(C)[C@@H](O)[C@H](O)[C@H](O)C(C)(C)[C@@H]5CC[C@]43C)[C@@H]2C1 | > 33.9 µg/mL | > 33.9 µg/mL | 8.4 µg/mL (≈ 15.8 µM) | 8 µg/mL (≈ 15.1 µM) | inactive | inactive | inactive
15 | CCCCCOC(=O)[C@@]1(C)CC[C@]2(C)CC[C@]3(C)C(=CC(=O)[C@@H]4[C@@]5(C)[C@@H](O)[C@H](O)[C@H](O)C(C)(C)[C@@H]5CC[C@]43C)[C@@H]2C1 | > 50 µg/mL | > 50 µg/mL | > 50 µg/mL | > 50 µg/mL | inactive | inactive | inactive
16 | CCCCCOC(=O)[C@@]1(C)CC[C@]2(C)CC[C@]3(C)C(=CC[C@@H]4[C@@]5(C)[C@@H](O)[C@H](O)[C@H](O)C(C)(C)[C@@H]5CC[C@]43C)[C@@H]2C1 | > 50 µg/mL | > 50 µg/mL | > 50 µg/mL | > 50 µg/mL | inactive | inactive | inactive
17 | CC1(C)[C@H](O)[C@@H](O)[C@H](O)[C@]2(C)[C@H]3C(=O)C=C4[C@@H]5C[C@@](C)(C(=O)O)CC[C@]5(C)CC[C@@]4(C)[C@]3(C)CC[C@@H]12 | > 50 µg/mL | > 50 µg/mL | > 50 µg/mL | > 50 µg/mL | inactive | inactive | inactive
18 | CCCCOC(=O)[C@@]1(C)CC[C@]2(C)CC[C@]3(C)C(=CC(=O)[C@@H]4[C@@]5(C)[C@@H](O)[C@H](O)[C@H](O)C(C)(C)[C@@H]5CC[C@]43C)[C@@H]2C1 | > 35.7 µg/mL | 4.4 µg/mL (≈ 7.87 µM) | > 35.7 µg/mL | 4 µg/mL (≈ 7.16 µM) | inactive | inactive | inactive
19 | CC1(C)[C@@H](O)CC[C@]2(C)[C@H]3CC=C4[C@@H]5C[C@@](C)(C(=O)O)CC[C@]5(C)CC[C@@]4(C)[C@]3(C)CC[C@@H]12 | > 50 µg/mL | > 50 µg/mL | > 50 µg/mL | > 50 µg/mL | inactive | inactive | inactive
20 | CC1(C)[C@@H](O)[C@@H](O)[C@H](O)[C@]2(C)[C@H]3C(=O)C=C4[C@@H]5C[C@@](C)(C(=O)O)CC[C@]5(C)CC[C@@]4(C)[C@]3(C)CC[C@@H]12 | > 50 µg/mL | > 50 µg/mL | > 50 µg/mL | > 50 µg/mL | inactive | inactive | inactive
21 | CC1(C)C(=O)C=C[C@]2(C)[C@H]3CC=C4[C@@H]5C[C@@](C)(C(=O)OCc6ccccc6)CC[C@]5(C)CC[C@@]4(C)[C@]3(C)CC[C@@H]12 | > 34.6 µg/mL | 34.6 µg/mL (≈ 63.7 µM) | > 34.6 µg/mL | > 32 µg/mL | inactive | inactive | inactive
22 | CC1(C)[C@@H](O)[C@@H](O)[C@H](O)[C@]2(C)[C@H]3C(=O)C=C4[C@@H]5C[C@@](C)(C(=O)OCc6ccc(Cl)cc6)CC[C@]5(C)CC[C@@]4(C)[C@]3(C)CC[C@@H]12 | > 50 µg/mL | > 50 µg/mL | > 50 µg/mL | > 50 µg/mL | inactive | inactive | inactive
